The results in this text go back to ChEMBL document CHEMBL2046340, “Naphthoquinones from Onosma paniculata induce cell-cycle arrest and apoptosis in melanoma Cells” (J Nat Prod, 2012).

Molecules are shown by their SMILES. Active and inactive are the calls of the source. The calls are words filed in the database; no cut-off is given here.

Assay [1] in a line: Cytotoxicity against human WM9 cells after 72 hrs by XTT assay. The note with it: WM9, 72 h. The format is functional, cell-based. The essentials: (§1)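 Melanoma lines (SBcl2, WM35, WM9, WM164) kept in RPMI 1640 with 2 mM glutamine and 2% FBS, 37 °C, 5% CO2. Plated at 5000 cells/well overnight and treated 72 h across at least eight concentrations (freshly diluted from DMSO; vehicle 0.5% DMSO). XTT absorbance read after 1.5 h. IC50 from four-parameter logistic curves; two passages in triplicate, six experiments, mean ± SEM.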
On the technique in general: Formazan colour is commonly taken as a measure of viable cells.

Assay [2] is described as follows: Cytotoxicity against human SBcl2 cells after 72 hrs by XTT assay. The class given is functional, cell-based. The note with it: SBcl2, 72 h. The essentials: as §1
Another assay deals with CCRF-CEM. Nature of the assay: Cytotoxicity against human CCRF-CEM cells after 72 hrs by XTT assay. The class given is functional, cell-based. The essentials: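 CCRF-CEM leukaemia cells in RPMI 1640 with 2 mM glutamine and 10% FBS, 37 °C, 5% CO2. Seeded at 10 000 cells/well and exposed for 72 h to at least eight concentrations, freshly diluted from DMSO into medium (vehicle 0.5% DMSO). XTT with electron coupling reagent was read after 4 h. IC50 came from a four-parameter logistic fit over two passages × three wells; six independent experiments.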

Assay [3] in a line: Cytotoxicity against human WM35 cells after 72 hrs by XTT assay. The class given is functional, cell-based. The note with it: WM35, 72 h. The essentials:
as §1

The next assay has as its system HCT-116. The assay can be described thus: Cytotoxicity against human HCT116 cells after 72 hrs by XTT assay. The class given is functional, cell-based. The note with it: HCT-116, 72 h. The procedure, abridged:
(§2)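 U251 glioblastoma and HCT 116 colon cells grown in high-glucose DMEM with 2 mM glutamine and 10% FBS. 5000 cells/well attached overnight, then received at least eight concentrations for 72 h (0.5% DMSO vehicle). XTT read 1.5 h after addition. IC50 by four-parameter logistic fit; two passages × three wells, six independent experiments, mean ± SEM.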

A further assay concerns MDA-MB-231. The assay can be described thus: Cytotoxicity against human MDA-MB-231 cells after 72 hrs by XTT assay. The class given is functional, cell-based. To be noted: MDA-MB-231, 72 h. The procedure, abridged:
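MDA-MB-231 breast cancer cells, RPMI 1640 with 2 mM glutamine and 10% FBS, 37 °C in 5% CO2. Seeded at 5000 cells/well, adhered overnight, then 72 h exposure over at least eight concentrations with 0.5% DMSO vehicle. XTT readout after 1.5 h. Four-parameter logistic IC50 from two passages each in three wells; mean ± SEM of six experiments.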

The test system of the next assay is U-251. Nature of the assay: Cytotoxicity against human U251 cells after 72 hrs by XTT assay. To be noted: U-251, 72 h. The class given is functional, cell-based. The essentials:
as §2

In assay [4] the test system is MRC5. The assay can be described thus: Selectivity ratio of IC50 for human MRC5 cells to IC50 for human CCRF-CEM cells. The essentials:
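The ratio uses XTT viability IC50s from a 72 h exposure. MRC-5 fibroblasts were grown in MEM and CCRF-CEM cells in RPMI 1640, both with 10% FBS; both were seeded at 10 000 cells/well. XTT was read after 1.5 h (MRC-5) or 4 h (CCRF-CEM). IC50s came from four-parameter logistic fits over at least eight concentrations, six independent experiments.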

A short description of assay [5]: Cytotoxicity against human WM164 cells after 72 hrs by XTT assay. The class given is functional, cell-based. The note with it: WM164, 72 h. The essentials:
as §1

Assay [6] has as its system MRC5. Nature of the assay: Cytotoxicity against human MRC5 cells after 72 hrs by XTT assay. The class given is cell-based. To be noted: MRC5, 72 h. The essentials: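 MRC-5 lung fibroblasts in MEM with 2 mM glutamine and 10% FBS. Seeded at 10 000 cells/well, attached overnight, then treated 72 h with at least eight concentrations (DMSO stock diluted in medium, 0.5% DMSO vehicle). XTT was added and read 1.5 h later. IC50 came from a four-parameter logistic curve; two passages × triplicate wells, six independent experiments, mean ± SEM.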

Assay [7] can be described thus: Cell cycle arrest in human WM164 cells assessed as accumulation at G2/M phase at IC50 after 12 to 72 hrs using propidium iodide staining by FACS analysis. The format is functional, cell-based. The procedure, abridged: (§3)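 Melanoma lines were kept in RPMI 1640 with 2 mM L-glutamine, 2% FBS and penicillin/streptomycin at 37 °C under 5% CO2. Cells were exposed for 12–72 h, with 0.5% DMSO vehicle controls, then trypsinized. 5 × 10^5 cells were fixed in ice-cold 70% EtOH for 10 min at 4 °C, washed in PBS and stained with PI/RNase A for 15 min at 37 °C. Phases were read by flow cytometry; n = 3 means.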

The test system of assay [8] is SBcl2. The assay can be described thus: Induction of morphological changes in human SBcl2 cells assessed as less density and round shape phenotype with fewer dendrites of cells at IC50 after 24 to 48 hrs. The format is functional, cell-based.
Another assay concerns WM35. The assay can be described thus: Induction of morphological changes in human WM35 cells assessed as less density and round shape phenotype with fewer dendrites of cells at IC50 after 24 to 48 hrs. The format is functional, cell-based.
Assay [9] is described as follows: Induction of apoptosis in human WM35 cells assessed as accumulation at sub-G1 phase at IC50 after 24 […].
Assay [10] deals with SBcl2. Nature of the assay: Induction of apoptosis in human SBcl2 cells assessed as accumulation at sub-G1 phase at IC50 after 24 […].
The test system of a further assay is WM9. The assay can be described thus: Induction of morphological changes in human WM9 cells assessed as less density and round shape phenotype with fewer dendrites of cells at IC50 after 24 to 48 hrs. The format is functional, cell-based.
Assay [11] relates to WM164. The assay can be described thus: Induction of apoptosis in human WM164 cells assessed as increased accumulation at sub-G1 phase at IC50 after 24 […].
Assay [12] has as its system WM164. The assay can be described thus: Induction of morphological changes in human WM164 cells assessed as less density and round shape phenotype with fewer dendrites of cells at IC50 after 24 to 48 hrs. The format is functional, cell-based.
Assay [13] is described as follows: Induction of apoptosis in human WM9 cells assessed as accumulation at sub-G1 phase at IC50 after 24 […].
Assay [14] can be described thus: Cell cycle arrest in human WM9 cells assessed as accumulation at G2/M phase at IC50 after 12 to 72 hrs using propidium iodide staining by FACS analysis. The class given is functional, cell-based. The essentials:
as §3

Assay [15] can be described thus: Cell cycle arrest in human WM35 cells assessed as increase of cells accumulation at S phase at IC50 after 12 to 72 hrs using propidium iodide staining by FACS analysis. The class given is functional, cell-based. The procedure, abridged: as §3
Background: In flow cytometry, cells or beads pass a laser one at a time.

Assay [16] can be described thus: Cell cycle arrest in human SBcl2 cells assessed as increase of cells accumulation at S phase at IC50 after 12 to 72 hrs using propidium iodide staining by FACS analysis. The format is functional, cell-based. The procedure, abridged:
as §3

One may read the IC50 as the concentration that inhibits the measured activity by half. Read a high IC50 as a need for much substance. In the case of `CC(=O)O[C@H](CC=C(C)C)C1=CC(=O)c2c(O)ccc(O)c2C1=O` [ACETYLSHIKONIN], the IC50 was 23.5 µM in assay [1]; 13 µM in assay [2]; 1 µM in the assay with CCRF-CEM; 30.7 µM in assay [3]; 9 µM with HCT-116; 11.3 µM in the assay with MDA-MB-231. In addition, the 50% inhibitory concentration (IC50) turned out to be 15.9 µM in the assay with U-251, 71.5 µM in assay [5] and 2.6 µM in the assay on MRC5 [6]. In addition, in the assay with MRC5 [4], the Ratio IC50 was 2.6.

As to `CC(C)=CC[C@@H](OC(=O)CC(C)(C)O)C1=CC(=O)c2c(O)ccc(O)c2C1=O` [BETA-HYDROXYISOVALERYLSHIKONIN], the IC50 worked out at 12.7 µM in [1]; 8.3 µM in [2]; 0.6 µM with CCRF-CEM; 13 µM in [3]; 4.1 µM with HCT-116; 4.6 µM in the assay on MDA-MB-231. Moreover, the results for the IC50 (in the assay with U-251; in assay [5]; in the assay on MRC5 [6]) were 23.6 µM, 30.9 µM and 3.9 µM, respectively. Besides, the “Ratio IC50” value with MRC5 [4] stood at 6.

Regarding `CC(C)=CC[C@@H](OC(=O)C=C(C)C)C1=CC(=O)c2c(O)ccc(O)c2C1=O` [DIMETHYLACRYLSHIKONIN], the result (in [7]; with SBcl2 [8]; in the assay with WM35; in the assay with WM9; in the assay on WM164 [12]; in assay [14]) was Active. For the same compound, the result in [15] and in assay [16] was Active. The IC50 is 2.7 µM in assay [1]; 1.1 µM in assay [2]; 1.9 µM with CCRF-CEM; 2.3 µM in assay [3]; 20 µM with HCT-116; 23.2 µM in the assay on MDA-MB-231. For the same compound, the figures for the IC50 (in the assay with U-251; in [5]; with MRC5 [6]) were 30.8 µM, 8.3 µM and 2.4 µM, respectively. Also, the Activity (in [9]; in the assay on SBcl2 [10]; in the assay on WM164 [11]; in [13]) was 20% each time. In addition, the Ratio IC50 in the assay with MRC5 [4] was 1.3.

As to `CC[C@]1(O)C[C@@H]2CN(CCc3c([nH]c4ccccc34)[C@@](C(=O)OC)(c3cc4c(cc3OC)N(C)[C@H]3[C@@](O)(C(=O)OC)[C@H](OC(C)=O)[C@]5(CC)C=CCN6CC[C@]43[C@@H]65)C2)C1` [VINBLASTINE], the IC50 turned out to be 0.015 µM in assay [1]; 0.011 µM in [2]; 0.0094 µM in the assay on CCRF-CEM; 0.0035 µM in [3]; 0.0087 µM with HCT-116; 0.031 µM with MDA-MB-231. Further, the results for the IC50 (in the assay with U-251; in assay [5]; with MRC5 [6]) were 0.0081 µM, 0.0042 µM and 0.024 µM, respectively.
